Measured values reported in ChEMBL document CHEMBL2203189, “Synthesis and pharmacology of 1-alkyl-3-(1-naphthoyl)indoles: steric and electronic effects of 4- and 8-halogenated naphthoyl substituents” (Bioorg Med Chem, 2012).
Calls of active or inactive are those of the source.

Assays:
Cannabinoid receptor 1 [1] = biological target: T1, Cannabinoid receptor 1 (Homo sapiens, UniProt P21554); assay: Displacement of [3H]CP55940 from human CB1 receptor expressed in HEK293 cells after 1 hr by liquid scintillation spectrophotometry; type: cell-based
Procedure, shortened: (§1)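 Membranes (50 µg) from HEK-293 cells stably expressing human CB1, cultured in DMEM/10% FBS. Incubated with 0.5 nM [3H]CP55,940 and test compound at 1 nM–10 µM in buffer with BSA (5 mg/mL), 1 h at 30 °C. Nonspecific binding defined with excess unlabelled CP55,940. Filtered through GF/B, then scintillation counting.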

Cannabinoid receptor 2 = Cannabinoid receptor 2 (Homo sapiens, UniProt P34972); assay: Displacement of [3H]CP55940 from human CB2 receptor expressed in CHO cells after 1 hr by liquid scintillation spectrophotometry; type: cell-based
Procedure, shortened: as §1, with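 “CHO” for “HEK-293”, “CB2,” for “CB1,”, “fetal calf serum.” for “FBS.”, “µM” for “µM in buffer”, “GF/B filtration,” for “Filtered through GF/B,”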

Homo sapiens = organism: Homo sapiens; assay: Selectivity ratio of Ki for human CB1 receptor to Ki for human CB2 receptor
Mus musculus [2] = assay: Locomotor activity in iv dosed Harlan ICR mouse from 5 to 15 mins by spontaneous locomotor activity test; type: functional
Mus musculus [3] = assay: Antinociceptive activity in iv dosed Harlan ICR mouse assessed as latency to heat-induced tail flicking at 20 mins; type: functional
Procedure, shortened: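 Male ICR mice, 18–25 g, n = 6 per dose. Multiple doses iv by tail vein in emulphor–ethanol–saline 1:1:18. Tail-flick latency at 20 min, 10 s cutoff, expressed as %MPE.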

Mus musculus [4] = assay: Hypothermic activity in iv dosed Harlan ICR mouse assessed as change in rectal temperature at 30 mins; type: functional; conditions: 0.5 h
Mus musculus [5] = assay: Induction of catalepsy in iv dosed Harlan ICR mouse at 40 mins measured for 5 mins by ring immobility test; type: functional
Cannabinoid receptor 1 [6] = biological target: T1, Cannabinoid receptor 1; assay: Activation of human CB1 receptor expressed in HEK293 cells assessed as [35S]GTPgamma binding after 90 mins by liquid scintillation spectrophotometry; type: functional, cell-based
Procedure, shortened: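 Membranes from HEK-293 cells stably expressing human CB1, pelleted at 50,000g and taken up in Tris-HCl pH 7.4 with MgCl2, EGTA and NaCl. 10 µg protein with BSA, 20 µM GDP, 0.1 nM [35S]GTPγS and graded test concentrations, 90 min at 30 °C. 2 µM CP55,940 run as internal standard; basal without agonist, nonspecific with 10 µM GTPγS. Filtration, then scintillation counting.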

Mus musculus [7] = assay: Locomotor activity in Harlan ICR mouse assessed as inhibition of activity level at 77 umol/kg, iv from 5 to 15 mins by spontaneous locomotor activity test relative to vehicle treated control; type: functional
Procedure, shortened: (§2)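 Male ICR mice, n = 6 per dose, single probe dose iv in emulphor–ethanol–saline 1:1:18. Photocell beam interruptions recorded over 10 min, at 5–15 min after dosing. Result given as % inhibition relative to the vehicle group.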

Mus musculus [8] = assay: Antinociceptive activity in Harlan ICR mouse assessed as latency to heat-induced tail flicking at 77 umol/kg, iv at 20 mins relative to control; type: functional
Mus musculus [9] = assay: Hypothermic activity in Harlan ICR mouse assessed as change in rectal temperature at 77 umol/kg, iv at 30 mins; type: functional
Procedure, shortened: (§3)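 Male ICR mice, n = 6 per dose. Single probe dose iv in emulphor–ethanol–saline 1:1:18. Rectal temperature taken with a thermistor probe at 25 mm depth before dosing and at 30 min. Result given as change from pre-injection value (°C).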

Mus musculus [10] = assay: Induction of catalepsy in Harlan ICR mouse at 77 umol/kg, iv at 40 mins measured for 5 mins by ring immobility test; type: functional
Procedure, shortened: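 Male ICR mice given a single iv probe dose in emulphor–ethanol–saline 1:1:18. At 40 min placed on a 5.5 cm ring raised 16 cm and observed for 5 min by blinded raters. Up to 5 escapes allowed; mice escaping before 2.5 min excluded. Immobility index = time motionless / 300 s × 100.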

Mus musculus [11] = assay: Locomotor activity in Harlan ICR mouse assessed as inhibition of activity level at 66 umol/kg, iv from 5 to 15 mins by spontaneous locomotor activity test relative to vehicle treated control; type: functional; procedure, shortened: as §2
Mus musculus [12] = assay: Locomotor activity in Harlan ICR mouse assessed as inhibition of activity level at 6.2 umol/kg, iv from 5 to 15 mins by spontaneous locomotor activity test relative to vehicle treated control; type: functional, organism-based
Procedure, shortened: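 Spontaneous activity in male ICR mice (18–25 g) after one iv tail-vein probe dose in 1:1:18 emulphor–ethanol–saline. Photocell beam interruptions (16 beams per chamber) recorded over 10 min, 5–15 min after dosing. Reported as % inhibition relative to the vehicle group. n = 6 per dose.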

Mus musculus [13] = assay: Locomotor activity in Harlan ICR mouse assessed as inhibition of activity level at 74 umol/kg, iv from 5 to 15 mins by spontaneous locomotor activity test relative to vehicle treated control; type: functional; procedure, shortened: as §2
Mus musculus [14] = assay: Hypothermic activity in Harlan ICR mouse assessed as change in rectal temperature at 74 umol/kg, iv at 30 mins; type: functional; procedure, shortened: as §3
Mus musculus [15] = assay: Antinociceptive activity in Harlan ICR mouse assessed as latency to heat-induced tail flicking at 74 umol/kg, iv at 20 mins relative to control; type: functional
Mus musculus [16] = organism: Mus musculus; assay: Induction of catalepsy in mouse by ring immobility test; type: functional

Sequence of Cannabinoid receptor 2 (P34972 whole entry): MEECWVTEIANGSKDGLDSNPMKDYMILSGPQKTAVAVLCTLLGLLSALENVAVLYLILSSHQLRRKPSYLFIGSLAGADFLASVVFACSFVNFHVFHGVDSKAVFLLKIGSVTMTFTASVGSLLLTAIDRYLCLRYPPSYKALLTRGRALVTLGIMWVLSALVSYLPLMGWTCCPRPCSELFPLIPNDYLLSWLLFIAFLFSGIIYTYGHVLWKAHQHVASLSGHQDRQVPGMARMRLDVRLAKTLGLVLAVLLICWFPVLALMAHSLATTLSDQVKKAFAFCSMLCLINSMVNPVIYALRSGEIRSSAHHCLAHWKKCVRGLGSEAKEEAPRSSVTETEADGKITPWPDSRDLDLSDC
T1 sequence (P21554 whole entry): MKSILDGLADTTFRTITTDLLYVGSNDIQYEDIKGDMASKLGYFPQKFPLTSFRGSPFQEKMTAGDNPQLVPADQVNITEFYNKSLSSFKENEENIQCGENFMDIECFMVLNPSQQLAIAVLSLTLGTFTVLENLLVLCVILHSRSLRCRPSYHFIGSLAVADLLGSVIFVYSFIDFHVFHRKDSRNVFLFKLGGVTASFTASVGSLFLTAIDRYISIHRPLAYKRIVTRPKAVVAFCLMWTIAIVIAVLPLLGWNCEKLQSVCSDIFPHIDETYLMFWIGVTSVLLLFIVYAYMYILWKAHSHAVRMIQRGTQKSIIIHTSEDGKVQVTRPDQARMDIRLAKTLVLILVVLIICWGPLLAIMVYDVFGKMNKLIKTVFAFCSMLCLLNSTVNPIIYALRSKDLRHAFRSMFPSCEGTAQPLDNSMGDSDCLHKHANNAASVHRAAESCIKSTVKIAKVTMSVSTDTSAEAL

CCCCCn1c(C)c(C(=O)c2ccc(Br)c3ccccc23)c2ccccc21
Ki (Cannabinoid receptor 1 [1]): 0.014 µM
Ki (Cannabinoid receptor 2): 0.0028 µM
Ratio Ki (Homo sapiens): 5

CCCCCn1cc(C(=O)c2ccc(I)c3ccccc23)c2ccccc21
Ki (Cannabinoid receptor 1 [1]): 0.0025 µM
Ki (Cannabinoid receptor 2): 0.0013 µM
Ratio Ki (Homo sapiens): 2
ED50 (Mus musculus [2]): 0.3 µmol/kg
ED50 (Mus musculus [3]): 0.45 µmol/kg
ED50 (Mus musculus [4]): 0.19 µmol/kg
ED50 (Mus musculus [5]): 0.38 µmol/kg

C=C1CC[C@@H]2[C@@H](C1)c1ccc(C(C)(C)CCCCCC)cc1OC2(C)C
Activity (Cannabinoid receptor 1 [6]): inactive

CCCCCn1c(C)c(C(=O)c2ccc(Cl)c3ccccc23)c2ccccc21
Ki (Cannabinoid receptor 1 [1]): 0.0089 µM
Ki (Cannabinoid receptor 2): 0.0023 µM
Ratio Ki (Homo sapiens): 4
inhibition in vivo at 77 µmol/kg (Mus musculus [7]): 94%
Activity (Mus musculus [8]): 100%
Activity (Mus musculus [9]): -6.4%
Activity (Mus musculus [10]): 88%

CCCn1c(C)c(C(=O)c2cccc3cccc(I)c23)c2ccccc21
Ki (Cannabinoid receptor 1 [1]): 4.29 µM
Ki (Cannabinoid receptor 2): 0.536 µM
Ratio Ki (Homo sapiens): 8
inhibition (Mus musculus [11]): inactive

CCCCCn1cc(C(=O)c2ccc(F)c3ccccc23)c2ccccc21
Ki (Cannabinoid receptor 1 [1]): 0.0072 µM
Ki (Cannabinoid receptor 2): 0.0032 µM
Ratio Ki (Homo sapiens): 2
ED50 (Mus musculus [2]): < 0.08 µmol/kg
ED50 (Mus musculus [3]): 0.14 µmol/kg
ED50 (Mus musculus [4]): < 0.08 µmol/kg
ED50 (Mus musculus [5]): 0.58 µmol/kg

Cc1c(C(=O)c2cccc3ccccc23)c2cccc3c2n1[C@H](CN1CCOCC1)CO3 [WIN-552122]
ED50 (Mus musculus [2]): 0.23 µmol/kg
ED50 (Mus musculus [3]): 0.94 µmol/kg

CCCCCn1c(C)c(C(=O)c2cccc3cccc(I)c23)c2ccccc21
Ki (Cannabinoid receptor 1 [1]): 0.522 µM
Ki (Cannabinoid receptor 2): 0.013 µM
Ratio Ki (Homo sapiens): 40
inhibition (Mus musculus [12]): inactive

CCCn1c(C)c(C(=O)c2cccc3cccc(Br)c23)c2ccccc21
Ki (Cannabinoid receptor 1 [1]): > 10 µM
Ki (Cannabinoid receptor 2): 0.278 µM
Ratio Ki (Homo sapiens): > 36
inhibition in vivo at 74 µmol/kg (Mus musculus [13]): 49%
Activity (Mus musculus [14]): -2.3%
Activity (Mus musculus [15]): 72%

CCCCCn1c(C)c(C(=O)c2ccc(I)c3ccccc23)c2ccccc21
Ki (Cannabinoid receptor 1 [1]): 0.014 µM
Ki (Cannabinoid receptor 2): 0.0021 µM
Ratio Ki (Homo sapiens): 7
ED50 (Mus musculus [2]): 1.1 µmol/kg
ED50 (Mus musculus [3]): 2.5 µmol/kg
ED50 (Mus musculus [4]): 2.6 µmol/kg
ED50 (Mus musculus [5]): 2.5 µmol/kg

CCCCCn1c(C)c(C(=O)c2ccc(F)c3ccccc23)c2ccccc21
Ki (Cannabinoid receptor 1 [1]): 0.014 µM
Ki (Cannabinoid receptor 2): 0.0022 µM
Ratio Ki (Homo sapiens): 6
ED50 (Mus musculus [2]): 0.38 µmol/kg
ED50 (Mus musculus [3]): 0.48 µmol/kg
ED50 (Mus musculus [4]): 0.54 µmol/kg
ED50 (Mus musculus [5]): 0.99 µmol/kg

CCCn1cc(C(=O)c2ccc(Cl)c3ccccc23)c2ccccc21
Ki (Cannabinoid receptor 1 [1]): 0.093 µM
Ki (Cannabinoid receptor 2): 0.044 µM
Ratio Ki (Homo sapiens): 2

CCCn1c(C)c(C(=O)c2cccc3ccccc23)c2ccccc21
ED50 (Mus musculus [2]): 18.7 µmol/kg
ED50 (Mus musculus [3]): 84.7 µmol/kg
ED50 (Mus musculus [4]): 99.1 µmol/kg
ED50 (Mus musculus [16]): 87.2 µmol/kg
